Measurements as given in ChEMBL document CHEMBL1136298, “Synthesis of novel C2 and C2-C8 linked pyrrolo[2,1-c][1,4]benzodiazepine-naphthalimide hybrids as DNA-binding agents” (2003).

Experiments:
[1] = tested on: MCF7; test: In vitro anticancer activity against breast MCF-7 cell line; assay type: functional, Homo sapiens
Outline: (§1)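 Primary screen in a three-cell-line panel of MCF7 (breast), NCI-H460 (lung) and SF-268 (CNS), with each compound tested as one dose at 10⁻⁴ molar.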

[2] = tested on: T47D; test: In vitro cytotoxic activity against breast T-47D cell line; assay type: functional; settings: Homo sapiens
[3] = tested on: CCRF-CEM; test: In vitro cytotoxic activity against leukemia CCRF-CEM cell line; assay type: functional; settings: Homo sapiens
[4] = tested on: SR; test: In vitro cytotoxic activity against SR cell line; assay type: functional; settings: Homo sapiens
[5] = tested on: SF-268; test: In vitro anticancer activity against SF-268 (CNS) cell line; assay type: functional, Homo sapiens; outline: as §1
[6] = tested on: MOLT-4; test: In vitro cytotoxic activity against MOLT-4 cell line; settings: Homo sapiens
[7] = tested on: HL-60; test: In vitro cytotoxic activity against HL60 (TB) cell line; assay type: functional; settings: Homo sapiens
[8] = tested on: SNB-19; test: In vitro cytotoxic activity against central nervous system (CNS) SNB-19 cell line; assay type: functional; settings: Homo sapiens
[9] = tested on: NCI-H460; test: In vitro anticancer activity against lung NCI-H460 cell line; assay type: functional, Homo sapiens; outline: as §1

What does the source list for `COc1cc2c(cc1OCc1ccccc1)N=C[C@@H]1C/C(=C\C(=O)NCCCN3C(=O)c4cccc5cccc(c45)C3=O)CN1C2=O`?
Activity [1]: 0%; GI50 [2]: 34 nM; GI50 [3]: 62 nM; GI50 [4]: < 10 nM; Activity [5]: 1%; GI50 [6]: 55 nM; GI50 [7]: 91 nM; GI50 [8]: 80 nM; Activity [9]: 0%

With `COc1cc2c(cc1OCc1ccccc1)N=C[C@@H]1C/C(=C\C(=O)NCCN3C(=O)c4cccc5cccc(c45)C3=O)CN1C2=O` as the molecule, how does the Activity [1] read?
Its Activity is 89%.

And the Activity [5]?
The Activity was 95%.

And the Activity [9]?
The Activity was 101%.

Which Activity [1] does the source give for `COc1cc2c(cc1OCCCN1C(=O)c3cccc4cccc(c34)C1=O)N=C[C@@H]1C/C(=C\C(=O)NCCCN3C(=O)c4cccc5cccc(c45)C3=O)CN1C2=O` here?
Its Activity is 86%.

And the Activity [5]?
The Activity was 97%.

And the Activity [9]?
Its Activity is 102%.
